Results as given in PMC3374645 (European Journal of Pharmaceutical Sciences, 2012).
In brackets after ≈: the same amount, converted by molar mass. Like-named read-outs stand apart in the source and are kept apart here.

Key:
[1] = comparison value, no reference given; cited from earlier work
[2] = 2008, cited from earlier work
[3] = Partition coefficient in octanol:water system; format: physicochemical; conditions: pH 7.0
How it was run: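 Test compound (1.0 mg) was added to 4.0 mL of a 1:1 octanol:water mixture at pH 7.0 and shaken vigorously for 30 min. Phases were separated by centrifugation, passed through 0.1 µm filters and quantified by reverse-phase C18 HPLC (90% acetonitrile, 242 nm).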

[4] = Saturation solubility, shake-flask in buffers, HPLC; format: physicochemical
How it was run: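 Shake-flask method: excess test compound was placed in 1.0 mL citrate, HEPES or phosphate buffer at pH 2.0–8.0 and shaken 24 h at 25.0 ± 0.1 °C, 1500 rpm. Suspensions then stood unshaken overnight before centrifugation. Supernatants were filtered (0.1 µm) and measured by reverse-phase C18 HPLC at 242 nm.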

Caco-2 monolayers = assay: Bidirectional permeability in Caco-2 monolayers; format: in vitro ADME
[5] = Three-compartment model fit after i.v. administration; format: in vivo, Sprague–Dawley rats; conditions: rat, i.v. 5.0 mg/kg
How it was run: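 Rats received a tail-vein injection of 5.0 mg/kg in ethanol/TPGS/water vehicle. Plasma was taken from 0.017 to 24 h and assayed by HPLC. Concentration–time data were fitted by generalized least squares to three-compartment mass-balance differential equations, seeded with noncompartmental estimates. Parameters are reported with CV%; Vss was taken as the sum of the compartment volumes.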

[6] = Parallel artificial membrane permeability assay; format: in vitro ADME; conditions: PAMPA, pH 7.4, 4 h
[7] = Simultaneous three-compartment model fit of i.v. and oral data; format: in vivo, Sprague–Dawley rats; conditions: rat
How it was run: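 Pooled i.v. (5.0 mg/kg) and oral (20, 40, 60 mg/kg gavage) rat plasma data were fitted simultaneously by generalized least squares with variance error models. The structural model had three compartments with combined zero-order/Michaelis–Menten limited systemic uptake. Models were discriminated by goodness-of-fit plots, residuals, SE, CV%, CI95% and lowest AIC.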

[8] = Noncompartmental pharmacokinetics after oral administration; format: in vivo, Sprague–Dawley rats; conditions: rat
How it was run: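 Male Sprague–Dawley rats (240–350 g, n = 5/group) were fasted overnight and gavaged with 2% (w/v) test compound in ethanol/TPGS/water. Tail-vein plasma was sampled predose and 0.25–24 h, precipitated with acetonitrile, and run on C18 HPLC at 242 nm (nimesulide internal standard; 0.05–8.00 μg/mL calibration). Per-rat SHAM analysis used log-trapezoidal AUC, with CL = Dose/AUC.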

c1ccc2c(Cc3c[nH]c4ccccc34)c[nH]c2c1 [DIM, 3,3′-diindolylmethane]
Log K0/w [1]: ≈ 4.0 | Cmax ([2]; single 100 mg dose ref Reed et al.): 32 ng/mL | Cmax ([2]; single 200 mg dose ref Reed et al.): 104 ng/mL | Cmax ([2]; single 300 mg dose ref Reed et al.): 108 ng/mL

c1ccc(-c2ccc(C(c3c[nH]c4ccccc34)c3c[nH]c4ccccc34)cc2)cc1 [DIM-P, DIM-C-pPhC6H5]
experimental Log K0/w [3]: 6.79 ± 0.12 and ≈ 7.0 | aqueous solubility ([4]; pH 2.0, 25 °C, 24 h shake-flask): 0.28 ± 0.03 µg/mL (≈ 0.703 µM) | maximum aqueous solubility ([4]; pH 8.0, 25 °C, 24 h shake-flask): 0.73 ± 0.09 µg/mL | overall solubility ([4]; pH range 2–8): less than 1.0 μg/mL | Peff A–B (Caco-2 monolayers; Caco-2, apical pH 5): 0.34 ± 0.06 × 10^−6 cm/s | Peff B–A (Caco-2 monolayers; Caco-2, apical pH 5): 0.53 ± 0.08 × 10^−6 cm/s | Peff A–B (Caco-2 monolayers; Caco-2, apical pH 5.8): 0.33 ± 0.07 × 10^−6 cm/s | Peff B–A (Caco-2 monolayers; Caco-2, apical pH 5.8): 0.50 ± 0.06 × 10^−6 cm/s | Peff A–B (Caco-2 monolayers; Caco-2, apical pH 6.8): 0.35 ± 0.06 × 10^−6 cm/s | Peff B–A (Caco-2 monolayers; Caco-2, apical pH 6.8): 0.52 ± 0.07 × 10^−6 cm/s | average Peff, B–A (Caco-2 monolayers; Caco-2, basolateral to apical, average): 0.51 ± 0.09 × 10^−6 cm/s | absorptive (A–B) versus secretive (B–A) transport (Caco-2 monolayers; bidirectional Caco-2, no active efflux): nearly unity | Biopharmaceutics Classification System (BCS) class (Caco-2 monolayers; from low solubility and low permeability): Class IV | apparent distributional phase [5]: < 2 h | VSS ([5]; secondary parameter): 0.68285 L/kg | t1/2 ([5]; secondary parameter): 10.653 h | CLC ([5]; three compartment model): 0.74 mL/min/kg | CLd1 ([5]; three compartment model): 0.56 mL/min/kg | CLd2 ([5]; three compartment model): 0.29 mL/min/kg | V1 ([5]; three compartment model): 0.64098 L/kg | V2 ([5]; three compartment model): 0.02822 L/kg | VC ([5]; three compartment model): 0.01365 L/kg | donor-to-receptor apparent permeability (Papp) ([6]; stirred water layer): 2.69 ± 0.08 × 10^−6 cm/s | donor-to-receptor apparent permeability (Papp) ([6]; unstirred water layer): 0.58 ± 0.07 × 10^−6 cm/s | zero-order absorption site access rate ([7]; oral 20 mg/kg): 14 mg/h/kg | zero-order absorption site access rate ([7]; oral 40 mg/kg): 28 mg/h/kg | zero-order absorption site access rate ([7]; oral 60 mg/kg): 42 mg/h/kg | CLC ([7]; simultaneous fit i.v. 5.0 and oral 20, 40, 60 mg/kg): 0.77 mL/min/kg | Abmax (maximum absorption rate at saturation) ([7]; simultaneous fit i.v. and oral): 60.65 µg/min/kg | CLd1 ([7]; simultaneous fit i.v. and oral): 0.606 mL/min/kg | CLd2 ([7]; simultaneous fit i.v. and oral): 0.319 mL/min/kg | FBIO ([7]; simultaneous fit i.v. and oral): 0.126 | SD50 (amount of drug at the absorption site at 50% saturation) ([7]; simultaneous fit i.v. and oral): 8.6797 mg/kg | Tsite (time required for drug to reach absorption site) ([7]; simultaneous fit i.v. and oral): 85.20 min | V1 ([7]; simultaneous fit i.v. and oral): 0.64606 L/kg | V2 ([7]; simultaneous fit i.v. and oral): 0.0285 L/kg | VC ([7]; simultaneous fit i.v. and oral): 0.0139 L/kg | AUC0–24h /Dose ([8]; oral 20 mg/kg): 2.28 ± 0.46 (min/L) *10^−3 | AUMC0–24h ([8]; oral 20 mg/kg): 250.45 ± 62.42 μg × min^2/mL | AUMC0–24h/Dose ([8]; oral 20 mg/kg): 0.012 ± 0.003 min^2/mL | CL ([8]; oral 20 mg/kg): 0.8652 ± 0.0648 mL/min/kg | Cmax ([8]; oral 20 mg/kg): 7210 ± 1190 ng/mL | Cmax/dose ([8]; oral 20 mg/kg): 0.36 ± 0.06 | FBIO (absolute bioavailability) ([8]; oral 20 mg/kg): 0.13 ± 0.03 | MRT ([8]; oral 20 mg/kg): 5.47 ± 0.64 h | Terminal t1/2 ([8]; oral 20 mg/kg): 6.91 ± 3.84 h | Vss ([8]; oral 20 mg/kg): 0.49979 ± 0.223605 L/kg | time of maximum plasma level ([8]; oral 20 mg/kg): 2 h | AUMC0–24h ([8]; oral 40 mg/kg): 548.85 ± 207.09 μg × min^2/mL | AUMC0–24h/Dose ([8]; oral 40 mg/kg): 0.014 ± 0.005 min^2/mL | CL ([8]; oral 40 mg/kg): 0.8315 ± 0.0753 mL/min/kg | Cmax ([8]; oral 40 mg/kg): 11270 ± 1040 ng/mL | Cmax/dose ([8]; oral 40 mg/kg): 0.28 ± 0.03 | FBIO (absolute bioavailability) ([8]; oral 40 mg/kg): 0.12 ± 0.03 | MRT ([8]; oral 40 mg/kg): 6.29 ± 1.14 h | Terminal t1/2 ([8]; oral 40 mg/kg): 7.86 ± 3.12 h | Vss ([8]; oral 40 mg/kg): 0.54861 ± 0.16478 L/kg | time of maximum plasma level ([8]; oral 40 mg/kg): 2 h | AUC0–24h /Dose ([8]; oral 60 mg/kg): 2.32 ± 0.46 (min/L) *10^−3 | AUMC0–24h ([8]; oral 60 mg/kg): 912.16 ± 299.02 μg × min^2/mL | AUMC0–24h/Dose ([8]; oral 60 mg/kg): 0.015 ± 0.005 min^2/mL | CL ([8]; oral 60 mg/kg): 0.8397 ± 0.0582 mL/min/kg | Cmax ([8]; oral 60 mg/kg): 17860 ± 1620 ng/mL | Cmax/dose ([8]; oral 60 mg/kg): 0.30 ± 0.03 | FBIO (absolute bioavailability) ([8]; oral 60 mg/kg): 0.13 ± 0.03 | MRT ([8]; oral 60 mg/kg): 6.43 ± 0.81 h | Terminal t1/2 ([8]; oral 60 mg/kg): 7.60 ± 2.34 h | Vss ([8]; oral 60 mg/kg): 0.54239 ± 0.12804 L/kg | time of maximum plasma level ([8]; oral 60 mg/kg): 3 h | absolute bioavailability ([8]; oral, as stated in abstract): 0.13 ± 0.06

Lucifer Yellow [reference compound]
mean permeability of paracellular control (Caco-2 monolayers; Caco-2 monolayer integrity control): < 0.15 ×10⁻⁶ cm/s
